Source: ChEMBL document CHEMBL3351652, “First photoswitchable neurotransmitter transporter inhibitor: light-induced control of γ-aminobutyric acid transporter 1 (GAT1) activity in mouse brain” (J Med Chem, 2014)
Activity calls are given as the source filed them. The calls are words filed in the database; no cut-off is given here.

What was measured:
[1] = target: T1, Sodium- and chloride-dependent GABA transporter 1 (Mus musculus, UniProt P31648); assay: Inhibition of mouse GAT1 stably expressed in HEK293 assessed as inhibition of [3H]GABA uptake after 25 mins by liquid scintillation counting; type: cell-based
Outline: (§1)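 HEK cells stably expressing the individual murine GABA transporter subtype; standardized [3H]GABA uptake assay adapted for photoswitchable ligands, run with the pure (E)-isomers; inhibition expressed as pIC50 ± SEM.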

[2] = target: T2, GABA transporter 2 (Mus musculus, UniProt P31651); assay: Inhibition of mouse GAT2 stably expressed in HEK293 assessed as inhibition of [3H]GABA uptake after 25 mins by liquid scintillation counting; type: cell-based; outline: as §1
T2 sequence (P31651 whole entry): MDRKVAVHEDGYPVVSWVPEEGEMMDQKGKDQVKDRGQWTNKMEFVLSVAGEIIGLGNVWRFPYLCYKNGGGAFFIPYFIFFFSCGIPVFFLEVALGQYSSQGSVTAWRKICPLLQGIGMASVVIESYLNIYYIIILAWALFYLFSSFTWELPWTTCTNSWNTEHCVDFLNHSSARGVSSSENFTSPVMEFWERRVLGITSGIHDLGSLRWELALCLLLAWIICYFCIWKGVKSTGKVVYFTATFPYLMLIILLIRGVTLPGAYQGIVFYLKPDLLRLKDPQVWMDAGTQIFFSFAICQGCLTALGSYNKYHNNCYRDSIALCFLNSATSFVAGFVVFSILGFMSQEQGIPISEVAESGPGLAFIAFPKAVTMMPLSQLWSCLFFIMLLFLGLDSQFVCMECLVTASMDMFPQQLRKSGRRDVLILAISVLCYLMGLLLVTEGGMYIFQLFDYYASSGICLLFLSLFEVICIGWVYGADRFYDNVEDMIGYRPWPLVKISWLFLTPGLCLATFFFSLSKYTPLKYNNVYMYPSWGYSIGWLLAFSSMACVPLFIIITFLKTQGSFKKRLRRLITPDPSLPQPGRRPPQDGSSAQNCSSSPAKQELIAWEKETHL

[3] = target: T3, GABA transporter 4 (Mus musculus, UniProt P31650); assay: Inhibition of mouse GAT4 stably expressed in HEK293 assessed as inhibition of [3H]GABA uptake after 25 mins by liquid scintillation counting; type: cell-based; outline: as §1
T3 sequence (P31650 whole entry): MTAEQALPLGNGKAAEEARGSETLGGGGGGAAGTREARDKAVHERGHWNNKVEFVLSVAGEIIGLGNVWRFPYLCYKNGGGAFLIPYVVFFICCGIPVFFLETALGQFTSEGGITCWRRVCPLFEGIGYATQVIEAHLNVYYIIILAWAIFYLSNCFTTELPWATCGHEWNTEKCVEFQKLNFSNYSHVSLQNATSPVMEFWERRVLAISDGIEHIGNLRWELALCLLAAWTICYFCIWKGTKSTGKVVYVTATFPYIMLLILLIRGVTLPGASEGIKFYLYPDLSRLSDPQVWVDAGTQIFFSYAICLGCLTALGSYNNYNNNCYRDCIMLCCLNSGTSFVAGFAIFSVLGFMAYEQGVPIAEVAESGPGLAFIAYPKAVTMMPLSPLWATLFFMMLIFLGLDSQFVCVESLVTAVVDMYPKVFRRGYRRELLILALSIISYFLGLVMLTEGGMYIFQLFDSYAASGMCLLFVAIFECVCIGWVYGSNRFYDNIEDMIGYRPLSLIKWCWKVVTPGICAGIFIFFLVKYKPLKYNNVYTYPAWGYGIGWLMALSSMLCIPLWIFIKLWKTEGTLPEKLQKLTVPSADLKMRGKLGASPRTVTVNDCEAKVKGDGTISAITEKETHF

[4] = target: Sodium- and chloride-dependent GABA transporter 1 (Mus musculus) (UniProt P31648); assay: Selectivity ratio of IC50 for mouse GAT1 stably expressed in HEK293 assessed as inhibition of [3H]GABA uptake after 25 mins to IC50 for mouse GAT1 stably expressed in HEK293 assessed as inhibition of [3H]GABA uptake treated with compound irradiated at 375 nm for 30 mins measured after 25 mins
[5] = target: T4, GABA transporter 3 (Mus musculus, UniProt P31649); assay: Inhibition of mouse GAT3 stably expressed in HEK293 assessed as inhibition of [3H]GABA uptake after 25 mins by liquid scintillation counting; type: cell-based; outline: as §1
T4 sequence (P31649 whole entry): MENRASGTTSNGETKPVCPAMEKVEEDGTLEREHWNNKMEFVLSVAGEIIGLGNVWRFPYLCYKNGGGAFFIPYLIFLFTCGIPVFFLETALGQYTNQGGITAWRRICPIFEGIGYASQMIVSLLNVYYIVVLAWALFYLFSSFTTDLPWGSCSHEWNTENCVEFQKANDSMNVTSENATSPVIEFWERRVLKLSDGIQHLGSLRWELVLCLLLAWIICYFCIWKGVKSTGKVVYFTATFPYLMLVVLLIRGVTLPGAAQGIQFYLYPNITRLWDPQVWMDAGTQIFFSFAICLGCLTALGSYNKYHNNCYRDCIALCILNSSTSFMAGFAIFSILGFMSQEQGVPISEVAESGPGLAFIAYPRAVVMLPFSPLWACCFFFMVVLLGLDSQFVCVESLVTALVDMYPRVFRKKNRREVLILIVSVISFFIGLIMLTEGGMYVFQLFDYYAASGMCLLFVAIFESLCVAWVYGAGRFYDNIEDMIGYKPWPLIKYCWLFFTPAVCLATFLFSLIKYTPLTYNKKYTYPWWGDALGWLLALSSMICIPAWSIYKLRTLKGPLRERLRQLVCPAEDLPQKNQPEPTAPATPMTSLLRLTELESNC

[6] = target: Sodium- and chloride-dependent GABA transporter 1 (Mus musculus) (UniProt P31648); assay: Inhibition of GAT1 in C57BL/6N mouse dentate gyrus granule cells assessed as induction of tonic GABAA receptor-mediated current at -70 mV holding potential compound treated at 20 uM followed by neuronal tissue UV-irradiation by patch-clamp analysis
[7] = target: Sodium- and chloride-dependent GABA transporter 1 (Mus musculus) (UniProt P31648); assay: Inhibition of GAT1 in C57BL/6N mouse dentate gyrus granule cells assessed as induction of tonic GABAA receptor-mediated current at -70 mV holding potential UV irradiated compound treated at 20 uM by patch-clamp analysis
[8] = target: Sodium- and chloride-dependent GABA transporter 1 (Mus musculus) (UniProt P31648); assay: Inhibition of GAT1 in C57BL/6N mouse dentate gyrus granule cells assessed as induction of tonic GABAA receptor-mediated current at -70 mV holding potential non-UV irradiated compound treated at 20 uM by patch-clamp analysis
[9] = target: T1, Sodium- and chloride-dependent GABA transporter 1; assay: Inhibition of mouse GAT1 stably expressed in HEK293 assessed as inhibition of [3H]GABA uptake treated with compound irradiated at 375 nm for 30 mins measured after 25 mins by liquid scintillation counting; type: cell-based
[10] = Half life of thermal relaxation of the compound in DMSO-d6/phosphate-buffer at pH 7.4 in dark at 50 uM by UV/vis-spectroscopy; type: physicochemical; settings: pH 7.4, 50 µM
Outline: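 Photoisomer relaxation to (E) monitored in the dark by UV/vis spectroscopy at 50 μM in DMSO-d6/phosphate buffer (pH 7.4) 1:200 (v/v), 25 °C; half-life derived from this thermal back-isomerization.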

[11] = target: T1, Sodium- and chloride-dependent GABA transporter 1; assay: Inhibition of mouse GAT1 stably expressed in HEK293 assessed as inhibition of [3H]GABA uptake treated with compound irradiated at 350 nm for 30 mins measured after 25 mins by liquid scintillation counting; type: cell-based
[12] = Half life of thermal relaxation of the compound in D2O in dark at 10 mM by 1H NMR analysis; type: physicochemical; settings: 10000 µM
Outline: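 Thermal relaxation of the photoisomer back to the (E)-form followed in the dark by 1H NMR in D2O, 10 mM, at 37 °C.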

| t1/2 [12] | Structure (SMILES) | IC50 [1] | IC50 [2] | IC50 [3] | IC50 [5] | IC50 [9] | IC50 [11] | further results |
| --- | --- | --- | --- | --- | --- | --- | --- | --- |
| – | O=C(O)[C@@H]1CCCN(CCOCCc2cccc(/N=N/c3cccc4ccccc34)c2)C1 | 0.407 µM | 64.6 µM | 30.9 µM | 25.1 µM | 1.66 µM | – | Ratio IC50 [4]: 4; inhibition [6]: inactive; inhibition [7]: inactive; inhibition [8]: Active |
| – | O=C(O)[C@@H]1CCCN(CCOCCc2ccc(/N=N\c3cccc4ccccc34)cc2)C1 | – | – | – | – | 0.794 µM | – | t1/2 [10]: 13.6 h |
| – | O=C(O)C1CCCN(CCOCCc2ccccc2/N=N/c2ccccc2)C1 (stereo not given) | 10.7 µM | 234 µM | 562 µM | 145 µM | – | 5.5 µM | – |
| – | O=C(O)C1CCCN(CCOCCc2cccc(/N=N/c3ccccc3)c2)C1 (stereo not given) | 3.16 µM | 339 µM | 209 µM | 148 µM | – | 4.17 µM | – |
| 57.6 h | O=C(O)C1CCCN(CCOCCc2ccc(/N=N\c3ccccc3)cc2)C1 (stereo not given) | – | – | – | – | – | 4.57 µM | – |
| – | O=C(O)[C@@H]1CCCN(CCOCCc2cccc(/N=N\c3cccc4ccccc34)c2)C1 | – | – | – | – | 1.66 µM | – | t1/2 [10]: 19.3 h |
| – | O=C(O)C1CCCN(CCOCCc2ccc(/N=N/c3ccccc3)cc2)C1 (stereo not given) | 1.91 µM | > 1000 µM | > 1000 µM | > 1000 µM | – | 4.57 µM | – |
| – | O=C(O)[C@@H]1CCCN(CCOCCc2ccc(/N=N/c3cccc4ccccc34)cc2)C1 | 0.269 µM | 20.4 µM | 22.9 µM | 19.5 µM | 0.794 µM | – | Ratio IC50 [4]: 3 |
| 140 h | O=C(O)C1CCCN(CCOCCc2cccc(/N=N\c3ccccc3)c2)C1 (stereo not given) | – | – | – | – | – | 4.17 µM | – |

| Structure (SMILES) | t1/2 [12] | IC50 [1] | IC50 [2] | IC50 [3] | IC50 [5] | IC50 [9] | IC50 [11] | further results |
| --- | --- | --- | --- | --- | --- | --- | --- | --- |
| O=C(O)C1CCCN(CCOCCc2ccccc2/N=N\c2ccccc2)C1 (stereo not given) | 115 h | – | – | – | – | – | 5.5 µM | – |
